{
  "source": "ChEMBL document CHEMBL2346629",
  "about": "“Discovery and characterization of novel allosteric FAK inhibitors” (Eur J Med Chem, 2013)",
  "key": {"[1]": {"biological_target": "Dual specificity protein kinase CLK1 (Homo sapiens) (UniProt P49759)", "test": "Inhibition of CLK1 CD (unknown origin) using [gamma-33P]ATP assessed as residual activity at 3 uM", "how_it_was_run": "(§1)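 Reaction Biology HotSpot radiometric profiling panel of 288 kinases (261 wild-type, 27 mutant). Kinase activity was read out by incorporation of [γ-33P]ATP.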"}, "[2]": {"biological_target": "Serine/threonine-protein kinase Nek2 (Homo sapiens) (UniProt P51955)", "test": "Inhibition of NEK2 (unknown origin) using [gamma-33P]ATP assessed as residual activity at 3 uM"}, "[3]": {"biological_target": "Serine/threonine-protein kinase Nek7 (Homo sapiens) (UniProt Q8TDX7)", "test": "Inhibition of NEK7 (unknown origin) using [gamma-33P]ATP assessed as residual activity at 3 uM"}, "[4]": {"biological_target": "Serine/threonine-protein kinase PLK3 (Homo sapiens) (UniProt Q9H4B4)", "test": "Inhibition of PLK3 (unknown origin) using [gamma-33P]ATP assessed as residual activity at 3 uM"}, "[5]": {"biological_target": "Serine/threonine-protein kinase pim-2 (Homo sapiens) (UniProt Q9P1W9)", "test": "Inhibition of PIM2 (unknown origin) using [gamma-33P]ATP assessed as residual activity at 3 uM"}, "[6]": {"biological_target": "CDK9/Cyclin K (Homo sapiens) (UniProt P50750+O75909)", "test": "Inhibition of CDK9/cyclin K (unknown origin) using [gamma-33P]ATP assessed as residual activity at 3 uM", "format": "protein-complex assay", "how_it_was_run": "(§2)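 Radiometric profiling across 288 kinases (261 wild-type, 27 mutant), run as an outsourced service. Inhibition read out as [gamma-33P]ATP incorporation into substrate.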"}, "[7]": {"tested_on": "Platelet-derived growth factor receptor alpha (Homo sapiens), P16234 [D842V]", "test": "Inhibition of PDGFRa D842V mutant (unknown origin) using [gamma-33P]ATP assessed as residual activity at 3 uM"}, "[8]": {"biological_target": "Mitogen-activated protein kinase 10 (Homo sapiens) (UniProt P53779)", "test": "Inhibition of JNK3 (unknown origin) using [gamma-33P]ATP assessed as residual activity at 3 uM", "how_it_was_run": "(§3)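 Radiometric kinase profiling service covering 288 kinases (261 wild-type, 27 mutant). Inhibition was read as incorporation from [γ-³³P]ATP.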"}, "[9]": {"biological_target": "Cyclin-dependent kinase 2/cyclin E1 (Homo sapiens) (UniProt P24864+P24941)", "test": "Inhibition of CDK2/cyclinE (unknown origin) using [gamma-33P]ATP assessed as residual activity at 3 uM", "format": "protein-complex assay", "how_it_was_run": "as §2"}, "[10]": {"biological_target": "Glycogen synthase kinase-3 alpha (Homo sapiens) (UniProt P49840)", "test": "Inhibition of GSK3a (unknown origin) using [gamma-33P]ATP assessed as residual activity at 3 uM", "how_it_was_run": "as §3"}, "[11]": {"biological_target": "CDK3/cyclin E (Homo sapiens) (UniProt P24864+O96020+Q00526)", "sequence (O96020 whole entry, looked up)": "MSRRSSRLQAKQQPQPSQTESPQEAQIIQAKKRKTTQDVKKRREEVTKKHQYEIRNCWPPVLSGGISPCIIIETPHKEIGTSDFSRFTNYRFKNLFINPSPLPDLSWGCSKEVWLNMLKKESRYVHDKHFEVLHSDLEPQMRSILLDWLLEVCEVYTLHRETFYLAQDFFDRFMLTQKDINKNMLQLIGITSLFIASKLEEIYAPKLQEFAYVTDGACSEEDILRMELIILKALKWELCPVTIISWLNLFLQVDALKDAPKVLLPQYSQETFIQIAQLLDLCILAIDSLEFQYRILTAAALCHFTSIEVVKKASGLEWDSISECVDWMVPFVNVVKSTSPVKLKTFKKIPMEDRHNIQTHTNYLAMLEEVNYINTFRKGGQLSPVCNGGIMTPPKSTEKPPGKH", "sequence (P24864 whole entry, looked up)": "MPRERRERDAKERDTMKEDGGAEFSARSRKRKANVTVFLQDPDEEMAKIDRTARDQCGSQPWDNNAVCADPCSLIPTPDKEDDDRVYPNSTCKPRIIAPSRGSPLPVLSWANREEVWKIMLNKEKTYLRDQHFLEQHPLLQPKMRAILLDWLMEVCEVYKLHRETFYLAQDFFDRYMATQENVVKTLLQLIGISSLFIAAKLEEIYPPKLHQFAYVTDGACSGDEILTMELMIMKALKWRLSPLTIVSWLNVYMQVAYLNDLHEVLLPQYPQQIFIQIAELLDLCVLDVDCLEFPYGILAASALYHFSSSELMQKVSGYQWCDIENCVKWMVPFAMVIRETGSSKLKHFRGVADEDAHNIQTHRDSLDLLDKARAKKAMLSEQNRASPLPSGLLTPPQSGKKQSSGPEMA", "sequence (Q00526 whole entry, looked up)": "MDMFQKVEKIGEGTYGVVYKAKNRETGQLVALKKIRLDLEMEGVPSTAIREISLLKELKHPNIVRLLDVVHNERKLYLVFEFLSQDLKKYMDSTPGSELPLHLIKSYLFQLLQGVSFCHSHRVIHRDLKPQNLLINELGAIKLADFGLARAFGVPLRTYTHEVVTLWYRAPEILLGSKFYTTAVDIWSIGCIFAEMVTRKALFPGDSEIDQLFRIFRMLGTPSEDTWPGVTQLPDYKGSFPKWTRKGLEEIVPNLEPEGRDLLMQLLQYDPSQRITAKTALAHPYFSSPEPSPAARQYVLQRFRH", "test": "Inhibition of CDK3/cyclinE (unknown origin) using [gamma-33P]ATP assessed as residual activity at 3 uM", "format": "protein-complex assay", "how_it_was_run": "as §2"}, "[12]": {"tested_on": "Tyrosine-protein kinase ABL1 (Homo sapiens), P00519 [H396P]", "test": "Inhibition of ABL1 H396P mutant (unknown origin) using [gamma-33P]ATP assessed as residual activity at 3 uM", "how_it_was_run": "as §2"}, "[13]": {"biological_target": "Platelet-derived growth factor receptor alpha (Homo sapiens) (UniProt P16234)", "test": "Inhibition of PDGFRa (unknown origin) using [gamma-33P]ATP assessed as residual activity at 3 uM"}, "[14]": {"biological_target": "Serine/threonine-protein kinase Sgk1 (Homo sapiens) (UniProt O00141)", "sequence (O00141 whole entry)": "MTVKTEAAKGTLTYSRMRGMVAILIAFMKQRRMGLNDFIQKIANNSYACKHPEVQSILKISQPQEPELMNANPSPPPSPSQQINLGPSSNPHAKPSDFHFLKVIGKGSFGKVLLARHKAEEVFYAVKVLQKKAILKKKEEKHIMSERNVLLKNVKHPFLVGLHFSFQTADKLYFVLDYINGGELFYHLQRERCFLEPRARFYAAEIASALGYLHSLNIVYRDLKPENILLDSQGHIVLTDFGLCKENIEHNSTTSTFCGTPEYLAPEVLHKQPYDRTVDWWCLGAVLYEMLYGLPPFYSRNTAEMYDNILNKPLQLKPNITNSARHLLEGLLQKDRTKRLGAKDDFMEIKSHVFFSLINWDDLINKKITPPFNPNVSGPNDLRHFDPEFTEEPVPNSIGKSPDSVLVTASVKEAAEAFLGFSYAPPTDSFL", "test": "Inhibition of SGK1 (unknown origin) using [gamma-33P]ATP assessed as residual activity at 3 uM"}, "[15]": {"biological_target": "Myosin light chain kinase 2, skeletal/cardiac muscle (Homo sapiens) (UniProt Q9H1R3)", "sequence (Q9H1R3 whole entry)": "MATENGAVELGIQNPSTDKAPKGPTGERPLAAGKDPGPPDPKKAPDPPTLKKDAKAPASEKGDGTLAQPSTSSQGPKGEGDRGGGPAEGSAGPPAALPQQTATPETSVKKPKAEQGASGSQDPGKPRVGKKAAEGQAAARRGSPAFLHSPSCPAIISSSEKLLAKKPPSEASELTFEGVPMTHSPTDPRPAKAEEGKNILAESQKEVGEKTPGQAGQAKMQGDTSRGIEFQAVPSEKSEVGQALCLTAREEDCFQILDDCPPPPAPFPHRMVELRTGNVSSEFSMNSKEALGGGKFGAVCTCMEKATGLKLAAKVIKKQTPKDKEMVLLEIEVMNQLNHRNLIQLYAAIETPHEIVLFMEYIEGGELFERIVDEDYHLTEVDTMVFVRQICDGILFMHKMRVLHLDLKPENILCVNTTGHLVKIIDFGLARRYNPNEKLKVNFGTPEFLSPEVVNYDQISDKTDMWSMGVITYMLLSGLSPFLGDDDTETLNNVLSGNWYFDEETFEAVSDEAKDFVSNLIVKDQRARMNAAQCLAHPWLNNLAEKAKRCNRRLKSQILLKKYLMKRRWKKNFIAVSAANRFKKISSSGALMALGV", "test": "Inhibition of MLCK2 (unknown origin) using [gamma-33P]ATP assessed as residual activity at 3 uM", "how_it_was_run": "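Contract radiometric panel screen of 288 kinases (261 wild-type, 27 mutant). Inhibition was read by [gamma-33P]ATP radioactivity incorporation.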"}, "[16]": {"biological_target": "Tyrosine-protein kinase Mer (Homo sapiens) (UniProt Q12866)", "sequence (Q12866 whole entry)": "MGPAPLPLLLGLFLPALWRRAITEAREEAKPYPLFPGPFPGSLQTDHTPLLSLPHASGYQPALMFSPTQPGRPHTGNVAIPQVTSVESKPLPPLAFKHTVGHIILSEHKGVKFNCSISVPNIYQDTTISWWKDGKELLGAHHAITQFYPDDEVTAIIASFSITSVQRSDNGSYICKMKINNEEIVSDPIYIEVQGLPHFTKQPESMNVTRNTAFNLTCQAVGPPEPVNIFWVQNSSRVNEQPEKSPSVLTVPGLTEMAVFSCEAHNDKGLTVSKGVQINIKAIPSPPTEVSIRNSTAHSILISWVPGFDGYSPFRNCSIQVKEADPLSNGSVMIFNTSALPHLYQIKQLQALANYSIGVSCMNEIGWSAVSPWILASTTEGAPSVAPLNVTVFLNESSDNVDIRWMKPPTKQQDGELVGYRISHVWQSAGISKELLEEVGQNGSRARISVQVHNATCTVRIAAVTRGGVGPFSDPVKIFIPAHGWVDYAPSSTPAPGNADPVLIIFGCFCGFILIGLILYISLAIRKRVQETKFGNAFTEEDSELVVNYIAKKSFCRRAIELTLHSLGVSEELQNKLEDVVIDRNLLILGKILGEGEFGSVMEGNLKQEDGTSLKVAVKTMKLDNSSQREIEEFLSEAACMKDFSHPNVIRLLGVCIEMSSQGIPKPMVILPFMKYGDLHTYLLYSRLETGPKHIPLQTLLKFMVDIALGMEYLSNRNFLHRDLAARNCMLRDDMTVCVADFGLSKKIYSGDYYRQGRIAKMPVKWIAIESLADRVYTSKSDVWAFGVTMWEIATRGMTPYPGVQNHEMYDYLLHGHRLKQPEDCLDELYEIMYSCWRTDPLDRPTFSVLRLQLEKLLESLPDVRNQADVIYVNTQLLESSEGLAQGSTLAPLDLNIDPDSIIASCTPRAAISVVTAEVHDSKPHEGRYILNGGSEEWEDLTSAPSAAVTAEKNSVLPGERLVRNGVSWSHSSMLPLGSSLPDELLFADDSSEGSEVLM", "test": "Inhibition of c-MER (unknown origin) using [gamma-33P]ATP assessed as residual activity at 3 uM"}, "[17]": {"tested_on": "Tyrosine-protein kinase ABL1 (Homo sapiens), P00519 [Q252H]", "test": "Inhibition of ABL1 Q252H mutant (unknown origin) using [gamma-33P]ATP assessed as residual activity at 3 uM", "how_it_was_run": "as §2"}, "[18]": {"biological_target": "Serine/threonine-protein kinase Chk2 (Homo sapiens, UniProt O96017)", "sequence (O96017 whole entry)": "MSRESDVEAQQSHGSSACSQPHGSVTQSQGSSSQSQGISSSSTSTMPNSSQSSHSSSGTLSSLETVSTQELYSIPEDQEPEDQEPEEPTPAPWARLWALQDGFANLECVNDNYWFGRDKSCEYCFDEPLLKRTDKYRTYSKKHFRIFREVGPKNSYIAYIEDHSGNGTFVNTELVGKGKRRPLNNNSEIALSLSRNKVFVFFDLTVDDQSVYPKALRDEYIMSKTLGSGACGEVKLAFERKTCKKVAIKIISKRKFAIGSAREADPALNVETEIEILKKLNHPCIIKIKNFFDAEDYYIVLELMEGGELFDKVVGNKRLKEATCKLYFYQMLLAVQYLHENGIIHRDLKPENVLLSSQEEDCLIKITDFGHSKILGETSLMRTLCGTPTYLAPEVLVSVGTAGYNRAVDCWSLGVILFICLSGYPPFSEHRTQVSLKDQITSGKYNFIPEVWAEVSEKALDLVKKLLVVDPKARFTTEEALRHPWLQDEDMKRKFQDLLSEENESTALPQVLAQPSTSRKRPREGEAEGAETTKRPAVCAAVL", "test": "Inhibition of CHK2 (unknown origin) using [gamma-33P]ATP assessed as residual activity at 3 uM"}, "[19]": {"biological_target": "Dual specificity protein kinase CLK3 (Homo sapiens) (UniProt P49761)", "test": "Inhibition of CLK3 (unknown origin) using [gamma-33P]ATP assessed as residual activity at 3 uM", "how_it_was_run": "as §1"}, "[20]": {"biological_target": "SRSF protein kinase 1 (Homo sapiens) (UniProt Q96SB4)", "test": "Inhibition of SRPK1 (unknown origin) using [gamma-33P]ATP assessed as residual activity at 3 uM"}, "[21]": {"biological_target": "Mitogen-activated protein kinase 1 (Homo sapiens) (UniProt P28482)", "sequence (P28482 whole entry)": "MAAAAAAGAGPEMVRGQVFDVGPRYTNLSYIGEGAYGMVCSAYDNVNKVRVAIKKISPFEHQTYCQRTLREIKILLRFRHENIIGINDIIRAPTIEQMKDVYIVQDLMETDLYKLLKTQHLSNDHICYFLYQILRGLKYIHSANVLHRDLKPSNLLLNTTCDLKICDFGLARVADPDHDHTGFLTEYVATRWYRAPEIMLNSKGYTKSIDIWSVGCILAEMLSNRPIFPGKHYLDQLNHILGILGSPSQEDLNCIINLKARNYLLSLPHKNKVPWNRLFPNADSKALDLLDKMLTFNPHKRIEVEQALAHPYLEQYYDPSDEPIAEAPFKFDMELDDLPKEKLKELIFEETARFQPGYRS", "test": "Inhibition of ERK2 (unknown origin) using [gamma-33P]ATP assessed as residual activity at 3 uM", "how_it_was_run": "as §1"}, "[22]": {"biological_target": "Receptor-type tyrosine-protein kinase FLT3 (Homo sapiens) (UniProt P36888)", "test": "Inhibition of FLT3 (unknown origin) using [gamma-33P]ATP assessed as residual activity at 3 uM", "how_it_was_run": "as §3"}, "[23]": {"biological_target": "Tyrosine-protein kinase receptor UFO (Homo sapiens) (UniProt P30530)", "test": "Inhibition of AXL (unknown origin) using [gamma-33P]ATP assessed as residual activity at 3 uM", "how_it_was_run": "as §2"}, "[24]": {"biological_target": "Rhodopsin kinase GRK7 (Homo sapiens) (UniProt Q8WTQ7)", "test": "Inhibition of GRK7 (unknown origin) using [gamma-33P]ATP assessed as residual activity at 3 uM", "how_it_was_run": "as §3"}, "[25]": {"biological_target": "Homeodomain-interacting protein kinase 3 (Homo sapiens) (UniProt Q9H422)", "test": "Inhibition of HIPK3 (unknown origin) using [gamma-33P]ATP assessed as residual activity at 3 uM", "how_it_was_run": "as §3"}, "[26]": {"biological_target": "Ephrin type-A receptor 5 (Homo sapiens) (UniProt P54756)", "test": "Inhibition of EPHA5 (unknown origin) using [gamma-33P]ATP assessed as residual activity at 3 uM", "how_it_was_run": "as §1"}, "[27]": {"biological_target": "Casein kinase I isoform epsilon (Homo sapiens) (UniProt P49674)", "sequence (P49674 whole entry, looked up, canonical isoform)": "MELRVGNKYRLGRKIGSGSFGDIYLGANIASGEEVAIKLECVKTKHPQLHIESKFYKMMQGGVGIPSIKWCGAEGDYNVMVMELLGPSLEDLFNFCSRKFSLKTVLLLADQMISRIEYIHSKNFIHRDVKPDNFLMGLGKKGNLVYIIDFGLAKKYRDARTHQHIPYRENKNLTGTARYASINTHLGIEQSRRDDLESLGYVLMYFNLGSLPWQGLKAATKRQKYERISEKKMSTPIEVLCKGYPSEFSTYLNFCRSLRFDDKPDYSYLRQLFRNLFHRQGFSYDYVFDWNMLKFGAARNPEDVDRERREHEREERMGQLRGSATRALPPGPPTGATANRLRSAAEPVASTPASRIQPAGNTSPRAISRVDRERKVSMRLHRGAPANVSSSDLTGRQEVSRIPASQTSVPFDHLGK", "test": "Inhibition of CK1epsilon (unknown origin) using [gamma-33P]ATP assessed as residual activity at 3 uM", "how_it_was_run": "as §1"}, "[28]": {"biological_target": "Tyrosine-protein kinase Lyn (Homo sapiens) (UniProt P07948)", "test": "Inhibition of LYN (unknown origin) using [gamma-33P]ATP assessed as residual activity at 3 uM", "how_it_was_run": "as §3"}, "[29]": {"biological_target": "Serine/threonine-protein kinase Nek3 (Homo sapiens) (UniProt P51956)", "sequence (P51956 whole entry)": "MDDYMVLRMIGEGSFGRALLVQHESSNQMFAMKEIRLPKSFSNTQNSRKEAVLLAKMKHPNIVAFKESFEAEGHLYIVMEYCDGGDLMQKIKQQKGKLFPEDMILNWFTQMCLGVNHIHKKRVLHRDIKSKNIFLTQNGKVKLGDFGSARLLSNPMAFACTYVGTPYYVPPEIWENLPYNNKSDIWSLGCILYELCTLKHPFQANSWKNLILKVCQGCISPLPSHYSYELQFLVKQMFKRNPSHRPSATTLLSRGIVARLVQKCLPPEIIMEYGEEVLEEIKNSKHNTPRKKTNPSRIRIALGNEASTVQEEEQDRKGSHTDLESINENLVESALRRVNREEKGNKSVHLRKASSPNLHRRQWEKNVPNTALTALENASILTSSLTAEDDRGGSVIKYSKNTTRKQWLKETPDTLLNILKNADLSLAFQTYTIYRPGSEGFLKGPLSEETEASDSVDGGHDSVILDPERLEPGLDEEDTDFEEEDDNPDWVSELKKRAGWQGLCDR", "test": "Inhibition of NEK3 (unknown origin) using [gamma-33P]ATP assessed as residual activity at 3 uM"}, "[30]": {"biological_target": "Serine/threonine-protein kinase PAK 3 (Homo sapiens) (UniProt O75914)", "test": "Inhibition of PAK3 (unknown origin) using [gamma-33P]ATP assessed as residual activity at 3 uM"}, "[31]": {"biological_target": "Tyrosine-protein kinase ITK/TSK (Homo sapiens) (UniProt Q08881)", "test": "Inhibition of ITK (unknown origin) using [gamma-33P]ATP assessed as residual activity at 3 uM", "how_it_was_run": "as §3"}},
  "data": [
    {"smiles": "CCc1ccc(-c2ccc3c(c2)-c2[nH]ncc2S(=O)(=O)N3C)cc1", "values": [
      {"measurement": "Activity", "setting": "[1]", "result": 85, "unit": "%"},
      {"measurement": "Activity", "setting": "[2]", "result": 96, "unit": "%"},
      {"measurement": "Activity", "setting": "[3]", "result": 101, "unit": "%"},
      {"measurement": "Activity", "setting": "[4]", "result": 105, "unit": "%"},
      {"measurement": "Activity", "setting": "[5]", "result": 101, "unit": "%"},
      {"measurement": "Activity", "setting": "[6]", "result": 97, "unit": "%"},
      {"measurement": "Activity", "setting": "[7]", "result": 26, "unit": "%"},
      {"measurement": "Activity", "setting": "[8]", "result": 102, "unit": "%"},
      {"measurement": "Activity", "setting": "[9]", "result": 91, "unit": "%"},
      {"measurement": "Activity", "setting": "[10]", "result": 81, "unit": "%"},
      {"measurement": "Activity", "setting": "[11]", "result": 96, "unit": "%"},
      {"measurement": "Activity", "setting": "[12]", "result": 71, "unit": "%"},
      {"measurement": "Activity", "setting": "[13]", "result": 87, "unit": "%"},
      {"measurement": "Activity", "setting": "[14]", "result": 82, "unit": "%"},
      {"measurement": "Activity", "setting": "[15]", "result": 96, "unit": "%"},
      {"measurement": "Activity", "setting": "[16]", "result": 86, "unit": "%"},
      {"measurement": "Activity", "setting": "[17]", "result": 60, "unit": "%"},
      {"measurement": "Activity", "setting": "[18]", "result": 50, "unit": "%"},
      {"measurement": "Activity", "setting": "[19]", "result": 95, "unit": "%"},
      {"measurement": "Activity", "setting": "[20]", "result": 90, "unit": "%"},
      {"measurement": "Activity", "setting": "[21]", "result": 93, "unit": "%"},
      {"measurement": "Activity", "setting": "[22]", "result": 53, "unit": "%"},
      {"measurement": "Activity", "setting": "[23]", "result": 89, "unit": "%"},
      {"measurement": "Activity", "setting": "[24]", "result": 85, "unit": "%"},
      {"measurement": "Activity", "setting": "[25]", "result": 104, "unit": "%"},
      {"measurement": "Activity", "setting": "[26]", "result": 90, "unit": "%"},
      {"measurement": "Activity", "setting": "[27]", "result": 96, "unit": "%"},
      {"measurement": "Activity", "setting": "[28]", "result": 78, "unit": "%"},
      {"measurement": "Activity", "setting": "[29]", "result": 100, "unit": "%"},
      {"measurement": "Activity", "setting": "[30]", "result": 95, "unit": "%"},
      {"measurement": "Activity", "setting": "[31]", "result": 88, "unit": "%"}
    ]}
  ]
}
